# Assay outcomes deposited in PubChem BioAssay by SRMLSC.
# HCT116 PTEN-null: growth suppression of PTEN-null HCT116, primary screen, cell-based, CellTiter-Glo | 140,000 compounds, 1.2% hits | HCT116 PTEN-null viability, 60 h; stronger effect = lower value | viability, % at 10 µM;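 active means viability at or below a set limit, 4 SD under the median of all tested compounds, cut at about 3.7% in these data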;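 further: PTEN knockout HCT116 line with beta catenin targeted HCT116 as companion control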
# Lung fibro prol: antiproliferative effect on LL 47 fibroblasts – human, LL 47 cells, CellTiter-Glo luminescence, primary screen; viability, % at 10 µM; 85,000 compounds, 1.1% hits; LL 47 human lung fibroblast viability, ATP luminescence; stronger effect = lower value;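 active means viability at or below 50% in the single dose screen; inactive means viability above 50%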;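 further: compound exposure lasted 72 h before the ATP readout; 100% = median luminescence of untreated cell-only wells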
#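 Benchmarks: Cell-only wells, no compound | Test system: LL 47 human lung fibroblasts, passage 12 or lower | Input: 1,150 cells/well | Measured by: CellTiter-Glo luminescence measuring cellular ATP | Medium: IMEM, 15% FBS supplement | Schedule: Overnight attachment after seeding, then 72 h compound exposure at 37 °C | Doses: Compound addition at 0.1% DMSO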
# H69AR inhibit: proliferation blockers of H69AR lung cancer cells, primary screen, cell-based, human, 86K library; H69AR lung tumor viability, ATP luminescence, 72 h; stronger effect = lower value; viability, % at 10 µM; 85,000 compounds, 6% hits; AID 598, 2007;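 active means viability at or below 40%; inactive means viability above 40%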;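 further: multidrug resistant small cell line overexpressing MRP-1 efflux transporter; 100% = mean luminescence of untreated control wells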
# HUVEC prolif 384: inhibitors of HUVEC proliferation, primary screen, cell-based, 384-well | CellTiter-Glo luminescence, 72 h; stronger effect = lower value | viability, % at 10 µM (by protocol) | 86,000 compounds, 1.1% hits | AID 648, 2007;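 active means viability at or below 30%; inactive means viability above 30%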;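 further: 100% = median luminescence of DMSO-only cell control wells on each plate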
# HCT116 bCat-KO: primary screen for growth suppressors in beta-catenin knockout HCT116 cells (colon tumor, human). HCT116 beta-catenin knockout viability, CellTiter-Glo, 60 h; stronger effect = lower value. viability, % at 10 µM. 140,000 compounds, 1.5% hits. AID 818, 2007;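 active means viability at or under a set limit, the compound median less 4 SD, cut at about 6% in these data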;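 further: 0% = Hyamine 1622 control at 20 µM and 100% = untreated cell control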
# * = called active by the depositor; · = no result given; ! = a repeat was not active. The entries come from a sample that favours hits as a whole.
SMILES,HCT116 PTEN-null,Lung fibro prol,H69AR inhibit,HUVEC prolif 384,HCT116 bCat-KO
Cc1cc(C)c2c(c1)NC(c1cc3c(cc1Br)OCO3)C1CC=CC21 (configuration not stated),66,·,·,·,73
Cc1cc(C)c(Nc2cc(S(=O)(=O)O)c(N)c3c2C(=O)c2ccccc2C3=O)c(C)c1,77,·,·,·,85
CS(=O)(=O)N(Cc1ccc(Cl)cc1)c1ccc(C(=O)N/N=C/c2cc3ccccc3nc2Cl)cc1,57,·,·,·,54
Cc1nn(Cc2ccc(Cl)cc2)c(C)c1NC(=O)CCCn1nc([N+](=O)[O-])c(Cl)c1C,73,·,·,·,80
COc1ccc(OC)c(-c2csc(N(Cc3ccco3)C(=O)c3cccs3)n2)c1,89,98,8.8*,92,85
COC(=O)c1cc(NC(=O)c2ccc(Cn3cc(Cl)cn3)o2)cc(C(=O)OC)c1,85,6.8*,2.7*,32,71
COc1ccc(C2CC(c3c(-c4ccccc4)c4cc(Cl)ccc4[nH]c3=O)=NN2S(C)(=O)=O)cc1 (configuration not stated),85,79,14*,63,87
COc1ccc(C(=O)NCS(=O)(=O)c2ccc(C)cc2)cc1,104,98,94,93,100
O=[N+]([O-])c1cc(S(=O)(=O)C(F)(F)F)ccc1Sc1nc2ccccc2[nH]1,1.3*,12*,1.7*,18*,1.5*
CN(C)CCCN1c2ccccc2Sc2ccc(Cl)cc21,2.7*!,44*,20*,50,1.8*!
COc1cc(/C=C/C(=O)c2c(O)cc(C)oc2=O)cc(OC)c1O,73,70,25*,79,83
COc1ccc(N2CCN(S(=O)(=O)c3ccc(OC)cc3)CC2)cc1,84,95,97,98,92
O=C(NN=C1CCCCCCCCCCC1)c1ccccc1F,96,·,·,·,96
COc1cccc(CN(C)C(=O)c2ccc3nccnc3c2)c1,96,99,91,89,85
Cc1cc(N2CCN(C)CC2)nc2ccc(NC(=O)c3ccc(Br)o3)cc12,11,43*,4.2*,8.2*,14
CCOCCCNC(=O)c1cc2sc(Cl)cc2n1CC,65,100,36*,63,59
c1ccc(CN2CCN(c3ncnc4c3[nH]c3ccccc34)CC2)cc1,8,72,46,44,3.9*
COc1ccc(NC(=O)c2c(C(F)(F)F)nn(C)c2SCc2ccccc2Cl)cc1,69,·,·,·,73
O=C(CSc1nnc(-c2cc(-c3cccs3)nc3ccccc23)o1)NC1CCCCC1,82,107,23*,49,83
O=c1c2c3nc4ccccc4nc3n(/N=C/c3cccs3)c2ncn1-c1ccccc1,·,105,30*,84,·
CCN(Cc1ccccc1)c1ccc(/C=N/N=C(N)N)cc1,1.7*,·,·,·,1.4*
CCOC(=O)c1sc(NC(=O)Nc2ccc(Cl)cc2)cc1C,5,·,·,·,5.2*
COc1ccc(/C=N/Nc2cc(C)nc(-n3nc(C)cc3C)n2)c(OC)c1,2.4*,·,·,·,2.6*
CC1CN(C(=S)NC(=O)C2CCCCC2)CC(C)O1 (configuration not stated),93,·,·,·,94
Cc1ccc(N=Cc2cc3c(cc2O)OC(N)=C(C#N)C3c2ccccc2)cc1 (configuration not stated),24,·,·,·,30
SMILES,HCT116 PTEN-null,Lung fibro prol,H69AR inhibit,HUVEC prolif 384,HCT116 bCat-KO
CN1CCN(S(=O)(=O)c2ccc(Br)c3nsnc23)CC1,78,89,2.9*,101,77
O=C(C1=C(O)/C(=C/c2ccc(O)cc2)CCC1)C(F)(F)F,72,99,29*,83,66
COCC(C)n1c(SCC(=O)N2CCc3ccccc3C2)nc2ccccc2c1=O (configuration not stated),79,·,·,·,74
O=c1c2ccccc2nc(-c2cccc(Cl)c2)n1O,73,101,23*,100,64
Cc1ccccc1NC(=O)c1ccc2c(c1)OCCO2,1.9*,110,84,104,89
CC(C)COc1ccc(C(=O)Nc2ccc(SC(F)F)cc2)cc1,93,·,·,·,83
O=C(Cc1sc(-c2ccccc2)nc1-c1ccccc1)Nc1ccc(Cl)cc1,33,67,20*,50,30
C/C(CC(=O)NC1CCCC1)=N\NC(=O)Cc1csc(N)n1,101,·,·,·,97
C/C(=N\NC(=O)CN1CCN(Cc2ccc(C)cc2)CC1)c1ccncc1,92,·,·,·,96
O=c1nc2s/c(=C\c3ccc(-c4ccccc4[N+](=O)[O-])o3)c(=O)n2nc1-c1ccccc1,97,·,·,·,92
CCCCN(CC)S(=O)(=O)c1ccc(C(=O)Nc2nnc(-c3cccs3)o2)cc1,17,62,35*,5.0*,16
CCCOc1ccc(/C=N/NC(=O)CSCc2ccc([N+](=O)[O-])cc2)cc1OCC,67,·,·,·,79
O=C(C1CCCN(S(=O)(=O)c2ccccc2[N+](=O)[O-])C1)N1CCCC1 (configuration not stated),105,·,·,·,94
COc1ccc2c(c1OC)C(=O)N1c3ccccc3SC21 (configuration not stated),99,85,100,95,103
CCOc1ccc(C(=O)Nc2cc(C)on2)cc1,84,·,36*,99,78
CS(=O)(=O)c1ccc(Sc2nc3ccccc3s2)c([N+](=O)[O-])c1,10,·,·,·,7
N#Cc1ccc(-c2csc(NC(=O)c3ccc(S(=O)(=O)N4CCc5ccccc5C4)cc3)n2)cc1,51,·,·,·,72
Oc1ccc2ccccc2c1/C=N/Nc1ccccc1,73,·,·,·,82
N=C(CC1CC(=O)NC(=O)C1)C1=C(O)CCCC1=O,98,·,·,·,95
C=CCNC(=O)CSc1nnc(-c2cccs2)o1,39,86,38*,98,57
c1ccc(-c2nc(Sc3ncnc4c3cnn4-c3ccccc3)n[nH]2)cc1,96,104,27*,92,89
COCCn1c(=NC(=O)c2cc3ccccc3oc2=O)sc2cc(S(N)(=O)=O)ccc21,105,·,·,·,99
Cc1ccc(C)c(OCC(=O)Nc2nonc2NC(=O)COc2cc(C)ccc2C)c1,76,96,19*,56,84
COc1ccc(CNC(=O)C(c2ccc(C)o2)N(Cc2cccs2)C(=O)Cc2cccs2)cc1 (configuration not stated),52,96,24*,71,66
COc1ccc(C(=O)N2CCN(c3cccc(Cl)c3)CC2)c(OC)c1,29,91,15*,57,31
O=C(CSc1nnc(-c2cccnc2)n1-c1ccccc1)Nc1ccc2c(c1)OCO2,96,87,35*,96,106
COc1cc(NC(=O)C2CCCN(S(=O)(=O)c3cccc4nsnc34)C2)cc(OC)c1 (configuration not stated),73,·,·,·,71
